Laboratory results published in ChEMBL document CHEMBL4765447, “Design, synthesis and biological evaluation of diamino substituted cyclobut-3-ene-1,2-dione derivatives for the treatment of drug-resistant tuberculosis” (Eur J Med Chem, 2020).
Values after ≈ are worked out from the molar mass of the structure shown.

Experiments:
[1] = system: Mycobacterium tuberculosis; experiment: Inhibition of ATP synthase in multi-drug resistant Mycobacterium tuberculosis clinical isolate 14862 assessed as reduction in bacterial growth incubated for 7 days by microplate alamar blue assay; settings: time 7.0 day
Method in brief: (§1)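 Microplate alamar blue assay. Strains grown to late log phase in 7H9 broth with 0.2% glycerol, 0.05% Tween 80 and 10% ADC, then washed, filtered (8 µm) and frozen. Twofold compound dilutions with 2×10^5 CFU per well at 37 °C. On day 7, Tween 80 and alamar blue added; after 16–24 h, fluorescence read at 530/590 nm. MIC is the lowest concentration giving ≥90% fluorescence reduction versus bacterium-only controls.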

[2] = system: Mycobacterium tuberculosis; experiment: Inhibition of ATP synthase in multi-drug resistant Mycobacterium tuberculosis clinical isolate 13946 assessed as reduction in bacterial growth incubated for 7 days by microplate alamar blue assay; settings: time 7.0 day; method in brief: as §1
[3] = Ratio of MIC for inhibition of ATP synthase in bedaquiline-resistant Mycobacterium tuberculosis to MIC for inhibition of ATP synthase in Mycobacterium tuberculosis H37Rv
Method in brief: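 Ratio of alamar-blue MIC against the bedaquiline-resistant strain to MIC against H37Rv, both measured in the 7-day microplate alamar blue assay.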

[4] = system: Mycobacterium tuberculosis; experiment: Inhibition of ATP synthase in bedaquiline-resistant Mycobacterium tuberculosis assessed as reduction in bacterial growth incubated for 7 days by microplate alamar blue assay; settings: time 7.0 day; method in brief: as §1

| Compound | MIC=>90 [1] | MIC=>90 [2] | Ratio [3] | MIC=>90 [4] |
| --- | --- | --- | --- | --- |
| O=C1CCCc2cc(Nc3c(NCc4ccccn4)c(=O)c3=O)ccc21 | 0.895 µg/mL (≈ 2.58 µM) | 0.488 µg/mL (≈ 1.4 µM) | – | – |
| O=c1c(NCc2ccccn2)c(Nc2ccc3c(c2)OCO3)c1=O | 0.499 µg/mL (≈ 1.54 µM) | 0.47 µg/mL (≈ 1.45 µM) | 7.5 | 3.76 µg/mL (≈ 11.6 µM) |
| O=c1c(NCc2ccccn2)c(-c2ccc(N3CCOCC3)cc2)c1=O | 0.114 µg/mL (≈ 0.326 µM) | 0.107 µg/mL (≈ 0.306 µM) | 14.9 | 3.02 µg/mL (≈ 8.63 µM) |
| COc1nc2ccc(Br)cc2cc1[C@@H](c1ccccc1)[C@@](O)(CCN(C)C)c1cccc2ccccc12 | – | – | 62 | 2.23 µg/mL (≈ 4.02 µM) |
| CO[C@H]1/C=C/O[C@@]2(C)Oc3c(C)c(O)c4c(O)c(c(/C=N/N5CCN(C)CC5)c(O)c4c3C2=O)NC(=O)/C(C)=C\C=C\[C@H](C)[C@H](O)[C@@H](C)[C@@H](O)[C@@H](C)[C@H](OC(C)=O)[C@@H]1C | 9.32 µg/mL (≈ 11.3 µM) | > 10 µg/mL | – | – |
| O=c1c(NCc2ccccn2)c(Nc2ccc3scnc3c2)c1=O | 3.37 µg/mL (≈ 10 µM) | 3.53 µg/mL (≈ 10.5 µM) | – | – |
| O=c1c(NCc2ccccn2)c(Nc2ccc3c(c2)CCC3)c1=O | 0.94 µg/mL (≈ 2.94 µM) | 0.903 µg/mL (≈ 2.83 µM) | – | – |
| Cc1cc(Nc2c(NCc3ccccn3)c(=O)c2=O)ccc1N1CCSCC1 | 0.207 µg/mL (≈ 0.525 µM) | 0.257 µg/mL (≈ 0.651 µM) | 5.7 | 4.85 µg/mL (≈ 12.3 µM) |
| NNC(=O)c1ccncc1 | > 10 µg/mL | 2.26 µg/mL (≈ 16.5 µM) | – | 0.052 µg/mL (≈ 0.379 µM) |
